# In the library only some 2.3% were active in any assay of this set; here they are far more common.
# PAX8 reporter – lowers PAX8-driven luciferase in RMG-I cells; RMG-I TPO-luciferase reporter, SteadyGlo, 24 h; inhibition, % at 12.6 µM; actives 1.2% (n = 360,000); AID 652154;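 active means mean replicate inhibition at least 60% with every replicate also reaching 60%; inconclusive means only one of the two criteria is met; inactive means mean below 60% and not all replicates reaching 60%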;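 further: luciferase light reporting Pax8 driven TPO promoter activity; plate controls were median of neutral control wells for no effect and mitoxantrone controls for full effect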
# PGC1a acetyl inh – PGC1a acetylation modulation, inhibitor mode; U2OS PGC1a acetylation, AlphaScreen anti-acetyl-lysine; with virally co-expressed GCN5 acetyltransferase; inhibition, % at 15.6 µM; actives 0.17% (n = 350,000); AID 651687;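 active means every replicate shows inhibition of at least 40%; inconclusive means mean inhibition at least 40% but some replicate below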;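 further: 0% = neutral control wells and 100% = positive control wells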
# F508del corr – CFTR F508del correction in bronchial cells; CFBE cells, YFP halide quenching; stimulated with forskolin plus potentiator P3; % fluorescence drop versus neutral controls; activity (quench increase), % at 7.58 µM; actives 0.36% (n = 350,000); AID 720511;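 active means mean added fluorescence quench of at least 8% versus neutral control, with both replicates also reaching 8%; inconclusive means only one of the mean or replicate conditions met; inactive means mean below 8% and not both replicates reaching 8%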;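 further: cells transiently co-express mutant CFTR-F508del with the halide-sensitive YFP; corrector assay measuring rescue of mutant channel to the surface after 24 h compound exposure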
# FN deposit inh – fibronectin deposition inhibition | AH1F fibroblasts, Alexa488-fibronectin deposition fluorescence, overnight | inhibition, % at 12.6 µM | actives 0.086% (n = 350,000);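 active means mean inhibition across replicates of 30% or more, regardless of how many single replicates reach that level; inconclusive means mean under 30% yet at least half of replicates reach 30%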;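 further: positive control wells lacked labelled fibronectin entirely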
#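 material = AH1F fibroblast monolayer depositing Alexa488-labelled fibronectin into matrix | amount = 10000 AH1F cells/well | buffer or medium = DMEM plus 2% serum, read in PBS | incubation = 1 h cell adhesion before compound, then overnight fibronectin incubation | detection = fluorescence at 485 nm excitation, 525 nm emission | evaluation = percent inhibition as loss of matrix-bound fibronectin fluorescence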
# Env fusion inh – inhibitors of HIV Env-mediated cell fusion; HeLa-JRFL Env/CEM21 cell fusion, luciferase; inhibition, % at 12.3 µM; actives 1.1% (n = 360,000);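 active means mean replicate inhibition score of at least 50 and every replicate individually at or above 50; inconclusive means only one of the two criteria met; inactive means mean below 50 and not all replicates reaching 50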;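 further: 0% = plate neutral controls and 100% = maraviroc near 300 nM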
# EWS-Fli inh – blocks EWS/Fli oncoprotein-driven transcription; A673 NR0B1-luciferase reporter, viability-normalised; inhibition, % at 12.6 µM; actives 0.67% (n = 350,000);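 active means mean inhibition of at least 50% after viability correction, with every replicate also passing that limit; inconclusive means mean reaches 50% but only one of two replicates passes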;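 further: firefly luciferase signal divided by Alamar Blue viability fluorescence both relative to DMSO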
# DNA binder FP – DNA binding small molecules. shares compounds with EWS-Fli inh. salmon sperm DNA acridine orange fluorescence polarization. AC35, µM (titrated, usually from 68 µM), without a hit: at the top dose activity change, negative = DNA binding. actives 2% (n = 640). AID 720586;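 active means fitted curve reaches a 35% signal fall AC35 below twice the sample's top valid tested dose, actives reach about 48 µM in these data; inactive means the rest, including activity in the rising direction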;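 further: lower polarization ratio signals compound binding to DNA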
# COX5a expr inh – inhibitors of PGC-1a target COX5a expression in C2C12 myotubes; shares compounds with PGC1a acetyl inh; C2C12 myotubes PGC-1a adenovirus, COX5a qPCR; maximal activity, %; 45 tested, under 10 active; AID 743461;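 active means fitted dose curve reaching 40% activity at or below the highest valid dose tested; inconclusive means flat fit between 30% and 70%, or an unusable fit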
# AID743468 – change in PGC-1a target gene PDK4 expression, dose response, C2C12 myotubes, RT-qPCR, cherry-pick; AID 743468; PGC-1a adenovirus, PDK4 mRNA qPCR; shares compounds with PGC1a acetyl inh; PDK4 expression increase, % at 19.5 µM; 45 tested, under 10 active;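 active means fitted curve reaching a 40% PDK4 expression rise at or below the top valid tested dose; inconclusive means no clear call, values can overlap the other calls; inactive means the rest, including shifts the wrong way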
# * marks the source's active call; other numbers are inactive results; ? = inconclusive; · = no result shown; [ ] = dose if it differs, or a comment.
SMILES,PAX8 reporter,PGC1a acetyl inh,F508del corr,FN deposit inh,Env fusion inh,EWS-Fli inh,COX5a expr inh,AID743468,others
C[C@H]1CN([C@@H](C)CO)S(=O)(=O)c2ccc(-c3ccccc3)cc2O[C@@H]1CN(C)Cc1cccc(F)c1,·,48*,-3,-17,30[16.7 µM],31,-51,-20,
Cc1nc(Nc2ccccc2)sc1C(=O)Nc1ccccc1,-33,·,0,3,-38,-51,·,·,
O=C(Nc1ccc(C(F)(F)F)cc1)N1C[C@@H]2N[C@H](C1)C2c1ccc(-c2ccccc2)cc1 (stereo partly drawn),108*,?,-10,-10,·,-9,-43,-24,
Nc1ncnc(NCc2ccc(F)cc2)c1[N+](=O)[O-],-19,50*,-1,11,45,-2,-25,32,
O=C1C=CC(=O)N1Cc1ccncc1,1,-9,1,-6,-16,7,·,·,
CNC[C@H]1Oc2c(NC(=O)NC(C)C)cccc2C(=O)N(C)C[C@H]1C,·,·,·,-11,·,·,·,·,
COc1ccccc1N(CC(=O)N(c1ccccc1)C(C)C)S(=O)(=O)c1cccs1,8,-10,3,·,28,9,·,·,
O=S(=O)(c1ccc(F)cc1)N1CCC2(CC1)OCCO2,-2,-2,-3,0,5,-1,·,·,
COc1ccc(S(=O)(=O)N2CC[C@@H]3[C@H]2c2cc(C#Cc4ccccc4OC)ccc2N[C@@H]3CO)cc1,18,-9,-1,1,·,15,·,·,
COc1ccc(S(=O)(=O)Nc2cccc3c2O[C@H](CN(C)Cc2ccc(C(=O)Nc4ccccc4N)cc2)[C@H](C)CN([C@@H](C)CO)C3=O)cc1,·,13,3,·,·,57*,·,·,DNA binder FP=-10%[56 µM]
O=C(C[C@H]1CC[C@@H](NC(=O)c2ccccc2)[C@H](CO)O1)Nc1ccc(-c2ccccc2)cc1,7,44*,1,0,-1[16.7 µM],-7,-29,-29,
Cc1nc(Nc2ccc(S(N)(=O)=O)cc2)sc1C(=O)Nc1ccccc1,43,?,0,6,-30,0,-26,-8,
C(=Cc1c[nH]c2ccccc12)c1ccc2ccccc2n1,49,1,3,-43,-430,67*,·,·,DNA binder FP=9%
CC(=O)OCC1=C[C@@H]2OC(=O)C3=CO[C@@H](O[C@@H]4O[C@H](CO)[C@@H](O)[C@H](O)[C@H]4O)[C@H]1[C@@H]32,4,·,0,11,-18,-8,·,·,
Nc1ccc(Oc2ccccc2-c2ccccc2)cc1,23,-10,-1,0,37,63*,·,·,DNA binder FP=-4%
O=C(Nc1ncnc2c1C(c1ccccc1)c1c(ccc3ccccc13)O2)c1ccccc1 (stereo not drawn),32,·,0,1,1,26,·,·,
Cc1cc2c(c(/C=C/C(=O)c3ccccc3)c1)OC1(C=C2)Oc2ccccc2C(=O)N1C (stereo not drawn),11,50*,-4,-2,-299,43,-44,-53,
O=c1cc(CSc2ccccn2)[nH]c(=O)[nH]1,·,?,·,·,·,·,-27,-6,
CC1=C(Cl)C2=NS(=O)(=O)CCN2C=C1Cl,4,?,1,-3,-12,5,-23,0,
CCN(CC)C1Oc2cc3c(cc2C(c2cc(OC)c(O)c(OC)c2)C1C)OCO3 (stereo not drawn),2,-8,0,·,-8,3,·,·,
COc1ccc(/C=C2\SC(=S)N(CCCC(=O)NNC(=O)c3ccccc3O)C2=O)cc1,66*,-11,2,-14,59*,77*,·,·,DNA binder FP=3%
C[C@@H]1CN([C@H](C)CO)C(=O)c2cccc(NS(=O)(=O)c3ccc(F)cc3)c2O[C@@H]1CN(C)CC1CCCCC1,-8,-1,-2,·,·,2,·,·,
COc1cc(/C=C/C(=O)CC(=O)/C=C/c2ccc(O)c(OC)c2)ccc1O,26,1,2,3,·,73*,·,·,DNA binder FP=40µM*
CCc1ccc(N2C=C(C(=O)OC)C(c3ccc(OC)cc3)C(C#N)=C2N)cc1 (stereo not drawn),3,·,0,-3,30,54*,·,·,DNA binder FP=-8%
COc1cccc(C(=O)N/N=C(/CCC(=O)O)c2ccccc2)c1,-5,·,·,1,7,0,·,·,
SMILES,PAX8 reporter,PGC1a acetyl inh,F508del corr,FN deposit inh,Env fusion inh,EWS-Fli inh,COX5a expr inh,AID743468,others
COc1ccccc1NC(=O)N[C@H]1CC[C@H](CCNS(=O)(=O)c2ccc(C)cc2)O[C@@H]1CO,13,·,-2,·,·,2,·,·,
CNC[C@H]1OCCCC[C@@H](C)Oc2ccc(NC(=O)Nc3ccc(F)cc3)cc2C(=O)N([C@H](C)CO)C[C@@H]1C,-10,2,-1,·,-19[16.7 µM],-4,·,·,
C[C@H](CO)N1C[C@H](C)[C@@H](CN(C)C(=O)C2CCCCC2)Oc2cc(C#Cc3ccncc3)ccc2S1(=O)=O,34,?,2,·,-90[16.7 µM],5,-21,-2,
COc1ccc(S(=O)(=O)N2CC[C@@H]3[C@H](CO)Nc4ccc(-c5ccc(C#N)cc5)cc4[C@@H]32)cc1,51,-3,?,7,·,57*,·,·,DNA binder FP=5%
C[C@H](CO)N1C[C@H](C)[C@@H](CN(C)C(=O)Nc2ccc3c(c2)OCO3)OCCCC[C@H](C)Oc2ccc(NC(=O)c3ccncc3)cc2C1=O,·,3,0,-1,-66[16.7 µM],-52,·,·,
COc1ccc(Oc2ccc(/C=N/NC(=O)c3cccnc3)cc2[N+](=O)[O-])cc1,-42,·,2,-10,-20,7,·,·,
COc1ccc(C#Cc2cnc3c(c2)C(=O)N([C@H](C)CO)C[C@@H](C)[C@H](CN(C)C(C)=O)O3)cc1,·,-3,2,-5,20[16.7 µM],-8,·,·,
CS(=O)c1nc(-c2ccc(Br)cc2)cc(-c2ccccc2)c1C#N (stereo not drawn),·,91*,0,·,·,16,-38,11,
N#Cc1ccc(/C=N/N=C(N)N)cc1,-7,4,·,8,-7,·,·,·,
